In brackets after ≈: the same amount, converted by molar mass.
Tests used:
Mycolicibacterium aurum = assay: Antitubercular activity against Mycobacterium aurum A1; assay type: functional
[1] = tested on: Mycobacterium tuberculosis; assay: Antitubercular activity against Mycobacterium tuberculosis H37Rv
Mycobacterium avium = assay: Antitubercular activity against Mycobacterium avium; assay type: functional
Human respirovirus 3 = assay: Antiviral activity against Parainfluenza 3 virus in african green monkey Vero cells assessed as reduction of virus-induced cytopathogenicity; assay type: functional
In short: (§1)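 Confluent cell monolayers (E6SM, HEL, HeLa or Vero, per line) inoculated with 100 CCID50 virus; 1 h adsorption, residual virus removed, then incubated with compound at 400, 200, 100 … µg/ml. Cytopathicity scored once complete in untreated virus controls; MIC = concentration inhibiting virus-induced cytopathicity.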

[2] = tested on: Respiratory syncytial virus; assay: Antiviral activity against respiratory syncytial virus in human HeLa cells assessed as inhibition of virus-induced cytopathogenicity; assay type: functional; in short: as §1
[3] = Cytotoxicity against human HeLa cells; assay type: cell-based
In short: (§2)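 Uninfected cell cultures exposed to test compounds alongside antiviral assays; minimum cytotoxic concentration (MCC) = concentration causing a microscopically detectable alteration of cell morphology.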

[4] = tested on: Vesicular stomatitis virus; assay: Antiviral activity against vesicular stomatitis virus in human HeLa cells assessed as inhibition of virus-induced cytopathogenicity; assay type: functional; in short: as §1
Human alphaherpesvirus 1 [5] = assay: Antiviral activity against HSV1 KOS in human E6SM cells assessed as reduction of virus-induced cytopathogenicity; assay type: functional; conditions: Human alphaherpesvirus 1, KOS; in short: as §1
Sindbis virus = assay: Antiviral activity against Sindbis virus in african green monkey Vero cells assessed as reduction of virus-induced cytopathogenicity; assay type: functional; in short: as §1
Human alphaherpesvirus 1 [6] = assay: Antiviral activity against thymidine kinase deficient and acyclovir resistant HSV1 KOS in human HEL cells assessed as reduction of virus-induced cytopathogenicity; assay type: functional; conditions: Human alphaherpesvirus 1, KOS; in short: as §1
Coxsackievirus B4 [7] = assay: Antiviral activity against Coxsackie virus B4 in human HeLa cells assessed as inhibition of virus-induced cytopathogenicity; assay type: functional; conditions: Enterovirus B; in short: as §1
[8] = tested on: Vesicular stomatitis virus; assay: Antiviral activity against in Vesicular stomatitis virus in human E6SM cells assessed as reduction of virus-induced cytopathogenicity; assay type: functional; in short: as §1
Coxsackievirus B4 [9] = assay: Antiviral activity against Coxsackie virus B4 in african green monkey Vero cells assessed as reduction of virus-induced cytopathogenicity; assay type: functional; conditions: Enterovirus B; in short: as §1
[10] = tested on: Mammalian orthoreovirus 1; assay: Antiviral activity against Reo virus 1 in african green monkey Vero cells assessed as reduction of virus-induced cytopathogenicity; assay type: functional; in short: as §1
E6SM = assay: (§3) Cytotoxicity against human E6SM cells; assay type: cell-based; conditions: e6sm; in short: as §2
[11] = tested on: Vesicular stomatitis virus; assay: Antiviral activity against in Vesicular stomatitis virus in human HEL cells assessed as reduction of virus-induced cytopathogenicity; assay type: functional; in short: as §1
[12] = Cytotoxicity against human HEL cells assessed as alteration of cell morphology; assay type: cell-based; in short: as §2
Vero = assay: Cytotoxicity against african green monkey Vero cells; assay type: cell-based; conditions: chlorocebus sabaeus; in short: as §2
Human alphaherpesvirus 1 [13] = assay: Antiviral activity against HSV1 KOS in human HEL cells assessed as reduction of virus-induced cytopathogenicity; assay type: functional; conditions: Human alphaherpesvirus 1, KOS; in short: as §1
[14] = tested on: Human immunodeficiency virus 1; assay: Antiviral activity against HIV1 3B in human MT4 cells assessed as protection against virus-induced cytopathogenicity by MTT assay; assay type: functional, organism-based; design: Activity: concentration or dose not given beside the values; conditions: for IC50: Human immunodeficiency virus 1, 3B, MT4
In short: (§4)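 MT-4 cells at 6 × 10⁵ cells/ml infected with HIV-1 IIIB or HIV-2 ROD at 100–300 CCID50; compounds in serial five-fold dilutions, triplicate mock- and virus-infected wells. MTT viability read at 540 and 690 nm after 5 days, median OD of three wells; EC50 = 50% protection from viral cytopathic effect.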

Punta Toro virus = assay: Antiviral activity against Punta Toro virus in african green monkey Vero cells assessed as reduction of virus-induced cytopathogenicity; assay type: functional; in short: as §1
Human alphaherpesvirus 2 [15] = assay: Antiviral activity against HSV2 G in human HEL cells assessed as reduction of virus-induced cytopathogenicity; assay type: functional; conditions: Human alphaherpesvirus 2, G; in short: as §1
Human alphaherpesvirus 1 [16] = assay: Antiviral activity against thymidine kinase deficient and acyclovir resistant HSV1 KOS in human E6SM cells assessed as reduction of virus-induced cytopathogenicity; assay type: functional; conditions: Human alphaherpesvirus 1, KOS; in short: as §1
[17] = tested on: Human immunodeficiency virus 2; assay: Antiviral activity against HIV2 ROD in human MT4 cells assessed as protection against virus-induced cytopathogenicity by MTT assay; assay type: functional, organism-based; design: Activity: concentration or dose not given beside the values; conditions: for IC50: Human immunodeficiency virus 2, ROD, MT4; in short: as §4
Human alphaherpesvirus 2 [18] = assay: Antiviral activity against HSV2 G in human E6SM cells assessed as reduction of virus-induced cytopathogenicity; assay type: functional; conditions: Human alphaherpesvirus 2, G; in short: as §1
[19] = Cytotoxicity against human MT4 cells by MTT assay; assay type: cell-based
In short: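 Mock-infected MT-4 cells (6 × 10⁵ cells/ml) with serial five-fold compound dilutions in triplicate; MTT reduction read at 540 and 690 nm after 5 days, median OD of three wells; CC50 = concentration reducing OD540 of mock-infected control by 50%.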

Human betaherpesvirus 5 [20] = assay: Antiviral activity against human cytomegalovirus AD169 infected HEL cells assessed as reduction in virus plaque formation; assay type: functional, organism-based; conditions: Human betaherpesvirus 5, AD169, HEL
Human betaherpesvirus 5 [21] = assay: Antiviral activity against human cytomegalovirus Davis infected HEL cells assessed as reduction in virus plaque formation; assay type: functional, organism-based; conditions: Human betaherpesvirus 5, Davis
Human alphaherpesvirus 3 [22] = assay: Antiviral activity against TK- VZV 07/1 infected HEL cells assessed as reduction in virus plaque formation; assay type: functional, organism-based; conditions: Human alphaherpesvirus 3, 07/1, HEL
[23] = as §3; assay type: cell-based; conditions: E6SM cells; in short: as §2
Human alphaherpesvirus 3 [24] = assay: Antiviral activity against TK+ VZV OKA infected HEL cells assessed as reduction in virus plaque formation; assay type: functional, organism-based; conditions: Human alphaherpesvirus 3, OKA
[25] = Cytotoxicity against human HEL cells assessed as reduction of cell growth; assay type: cell-based
In short: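 HEL cells; CC50 = compound concentration reducing cell growth by 50%.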

[26] = tested on: Mycobacterium tuberculosis; assay: Antitubercular activity against Mycobacterium tuberculosis H37Rv at 6.25 ug/ml by MABA assay; assay type: functional

| SMILES | MIC (Human respirovirus 3) [µg/mL] | MIC [2] [µg/mL] | MCC [3] [µg/mL] | MIC [4] [µg/mL] | MIC (Human alphaherpesvirus 1 [5]) [µg/mL] | MIC (Sindbis virus) [µg/mL] | MIC (Human alphaherpesvirus 1 [6]) [µg/mL] | MIC (Coxsackievirus B4 [7]) [µg/mL] | MIC [8] [µg/mL] | MIC (Coxsackievirus B4 [9]) [µg/mL] | MIC [10] [µg/mL] | MIC [11] [µg/mL] | MCC [12] [µg/mL] | Activity (Vero) [µg/mL] | MIC (Human alphaherpesvirus 1 [13]) [µg/mL] | Activity [14] [%] | IC50 [14] [µg/mL] | MIC (Punta Toro virus) [µg/mL] | MIC (Human alphaherpesvirus 2 [15]) [µg/mL] | MIC (Human alphaherpesvirus 1 [16]) [µg/mL] | further results |
| --- | --- | --- | --- | --- | --- | --- | --- | --- | --- | --- | --- | --- | --- | --- | --- | --- | --- | --- | --- | --- | --- |
| CC(C)CCOc1ccc(NC(=S)Nc2ccc(OCCC(C)C)cc2)cc1 [TIOCARLIDE] |  |  |  |  |  |  |  |  |  |  |  |  |  |  |  |  |  |  |  |  | MIC (Mycolicibacterium aurum): 2 µg/mL (≈ 4.99 µM); MIC [1]: 2.5 µg/mL (≈ 6.24 µM); MIC (Mycobacterium avium): 2 µg/mL (≈ 4.99 µM) |
| CCCCCCNC(=S)Nc1ccc(-c2n[nH]c(=S)n2CCCCCC)cc1 | > 3.2 | > 3.2 | 16 | > 3.2 | > 3.2 | > 3.2 | > 3.2 | > 3.2 | > 3.2 | > 3.2 | > 3.2 | > 3.2 | 16 | 16 | > 3.2 | 3 | > 1.71 | > 3.2 | > 3.2 | > 3.2 | Activity (E6SM): 16 µg/mL; Activity [17]: 1%; IC50 [17]: > 1.71 µg/mL; MIC (Human alphaherpesvirus 2 [18]): > 3.2 µg/mL; CC50 [19]: 1.71 µg/mL (≈ 4.07 µM) |
| C=CCNC(=S)Nc1ccc(OCc2n[nH]c(=S)n2CC)cc1 | > 80 | > 80 | 400 | > 80 | > 400 | 48 (≈ 137 µM) | 240 (≈ 687 µM) | > 80 | > 400 | 48 (≈ 137 µM) | > 80 | > 400 | > 400 | 400 | > 400 | 3 | > 72.3 | > 80 | 240 (≈ 687 µM) | 240 (≈ 687 µM) | EC50 (Human betaherpesvirus 5 [20]): 45 µg/mL (≈ 129 µM); EC50 (Human betaherpesvirus 5 [21]): 45 µg/mL (≈ 129 µM); EC50 (Human alphaherpesvirus 3 [22]): 42 µg/mL (≈ 120 µM); MCC [23]: > 400 µg/mL; EC50 (Human alphaherpesvirus 3 [24]): 41 µg/mL (≈ 117 µM); CC50 [25]: > 50 µg/mL; Activity [17]: 2%; IC50 [17]: > 71.4 µg/mL; inhibition at 6.25 µg/mL [26]: 75%; MIC (Human alphaherpesvirus 2 [18]): 240 µg/mL (≈ 687 µM); CC50 [19]: 75.9 µg/mL (≈ 217 µM) |
| C=CCNC(=S)Nc1ccc(OCc2n[nH]c(=S)n2CC=C)cc1 | > 80 | > 80 | 400 | > 80 | 240 (≈ 664 µM) | > 80 | 240 (≈ 664 µM) | > 80 | > 400 | 48 (≈ 133 µM) | > 80 | > 400 | > 400 | 400 | 240 (≈ 664 µM) | 3 | > 66.5 | > 80 | 240 (≈ 664 µM) | 240 (≈ 664 µM) | EC50 (Human betaherpesvirus 5 [20]): 100 µg/mL (≈ 277 µM); EC50 (Human betaherpesvirus 5 [21]): 77 µg/mL (≈ 213 µM); EC50 (Human alphaherpesvirus 3 [22]): 46 µg/mL (≈ 127 µM); MCC [23]: > 400 µg/mL; EC50 (Human alphaherpesvirus 3 [24]): 41 µg/mL (≈ 113 µM); CC50 [25]: > 50 µg/mL; Activity [17]: 1%; IC50 [17]: > 69.7 µg/mL; inhibition at 6.25 µg/mL [26]: 59%; MIC (Human alphaherpesvirus 2 [18]): 240 µg/mL (≈ 664 µM); CC50 [19]: 71.5 µg/mL (≈ 198 µM) |

From ChEMBL document CHEMBL1149790, “Synthesis of some novel thiourea derivatives obtained from 5-[(4-aminophenoxy)methyl]-4-alkyl/aryl-2,4-dihydro-3H-1,2,4-triazole-3-thiones and evaluation as antiviral/anti-HIV and anti-tuberculosis agents” (Eur J Med Chem, 2008)
